Measured values published in ChEMBL document CHEMBL2010794, “Discovery of nor-seco himbacine analogs as thrombin receptor antagonists” (Bioorg Med Chem Lett, 2012).
One block for each compound: values may come before it. Activity calls are given as the source filed them. The calls are words filed in the database; no cut-off is given here.

Assays:
Cynomolgus monkey [1] = assay: Ex-vivo inhibition of PAR1 in cynomolgus monkey assessed as inhibition of haTRAP-induced platelet aggregation at 3 mg/kg, po at 6 hrs by aggregometry; type: functional; conditions: Macaca fascicularis
Procedure, shortened: (§1)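 Cynomolgus monkeys dosed orally in 20% PEG-HPBCD (hydrochloride salt for the 7a-hydroxy series); blood sampled at various times up to 24 h; haTRAP added to whole blood at 1 µM to trigger aggregation, measured by aggregometer; result given as % reduction in haTRAP-induced aggregation at the stated dose and time.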

[2] = AUC (0 to 24 hrs) in cynomolgus monkey plasma at 3 mg/kg, po; type: ADME, organism-based, Macaca fascicularis; parameters: time < 24 hr, dose 3 mg/kg, route oral
[3] = molecular target: T1, Proteinase-activated receptor 1 (Homo sapiens, UniProt P25116); assay: Displacement of [3H]haTRAP from human PAR1 after 1 hr by TopCount scintillation counting
T1 sequence (P25116 whole entry): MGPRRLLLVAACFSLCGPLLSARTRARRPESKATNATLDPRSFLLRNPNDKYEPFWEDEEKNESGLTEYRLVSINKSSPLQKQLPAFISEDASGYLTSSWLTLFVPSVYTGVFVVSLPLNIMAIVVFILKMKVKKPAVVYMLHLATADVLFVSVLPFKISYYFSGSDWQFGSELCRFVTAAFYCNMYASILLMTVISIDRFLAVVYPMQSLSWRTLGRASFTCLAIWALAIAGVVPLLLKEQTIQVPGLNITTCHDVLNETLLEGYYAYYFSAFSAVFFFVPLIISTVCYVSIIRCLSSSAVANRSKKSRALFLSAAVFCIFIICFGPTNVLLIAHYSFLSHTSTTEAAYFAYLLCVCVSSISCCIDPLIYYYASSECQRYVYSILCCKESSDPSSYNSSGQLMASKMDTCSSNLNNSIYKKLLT
Procedure, shortened: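 PAR-1 receptors isolated from human platelets; competition binding against [³H]haTRAP radioligand; values expressed as IC₅₀ (nM).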

[4] = AUC (0 to 6 hrs) in rat at 10 mg/kg, po; type: ADME, organism-based; parameters: time < 6 hr, dose 10 mg/kg, route oral; conditions: plasma
Procedure, shortened: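 Rats given a single 10 mg/kg oral dose in 0.4% methylcellulose; plasma levels followed up to 6 h; AUC from 0 to 6 h reported in ng h/mL.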

Cynomolgus monkey [5] = assay: Ex-vivo inhibition of PAR1 in cynomolgus monkey assessed as inhibition of haTRAP-induced platelet aggregation at 3 mg/kg, po at 24 hrs by aggregometry; type: functional; conditions: Macaca fascicularis; procedure, shortened: as §1
Cynomolgus monkey [6] = assay: Ex-vivo inhibition of PAR1 in cynomolgus monkey assessed as inhibition of haTRAP-induced platelet aggregation at 1 mg/kg, po up to 6 hrs by aggregometry; type: functional, organism-based; parameters: dose 1 mg/kg; conditions: Macaca fascicularis; procedure, shortened: as §1
[7] = AUC (0 to 24 hrs) in cynomolgus monkey at 1 mg/kg, po; type: ADME, organism-based, Macaca fascicularis; parameters: time < 24 hr, dose 1 mg/kg, route oral; conditions: plasma
Cynomolgus monkey [8] = assay: Ex-vivo inhibition of PAR1 in cynomolgus monkey assessed as inhibition of haTRAP-induced platelet aggregation at 1 mg/kg, po at 24 hrs by aggregometry; type: functional; conditions: Macaca fascicularis; procedure, shortened: as §1
[9] = Cmax in cynomolgus monkey plasma at 3 mg/kg, po; type: ADME, organism-based, Macaca fascicularis; parameters: dose 3 mg/kg, route oral
Cynomolgus monkey [10] = assay: AUC (0 to 24 hrs) in cynomolgus monkey plasma assessed as M+16 hydroxy metabolite at 3 mg/kg, po; type: ADME, organism-based, Macaca fascicularis; parameters: time < 24 hr, dose 3 mg/kg, route oral; conditions: in vivo
Cynomolgus monkey [11] = assay: Cmax in cynomolgus monkey plasma assessed as M+16 hydroxy metabolite at 3 mg/kg, po; type: ADME, organism-based, Macaca fascicularis; parameters: dose 3 mg/kg, route oral; conditions: in vivo
Liver microsomes = assay: Prodrug activation in rat liver microsomes assessed as (3R,3aR,4S,5R,6S,7aS)-5-ethyl-4-((E)-2-(5-(3-fluorophenyl)pyridin-2-yl)vinyl)-7a-hydroxy-3,6-dimethylhexahydroisobenzofuran-1(3H)-one formation; parameters: species or system Microsome
Cynomolgus monkey [12] = assay: Ex-vivo inhibition of PAR1 in cynomolgus monkey assessed as inhibition of haTRAP-induced platelet aggregation at 1 mg/kg, po by aggregometry; type: functional, organism-based; parameters: dose 1 mg/kg; conditions: Macaca fascicularis; procedure, shortened: as §1
[13] = AUC (0 to 24 hrs) in cynomolgus monkey plasma at 1 mg/kg, po; type: ADME, organism-based, Macaca fascicularis; parameters: time < 24 hr, dose 1 mg/kg, route oral
[14] = Oral bioavailability in cynomolgus monkey at 1 mg/kg; type: ADME, organism-based, Macaca fascicularis; conditions: in vivo
Procedure, shortened: (§2)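 Full cynomolgus PK study: 1 mg/kg oral in 0.4% methylcellulose and 1 mg/kg intravenous in 20% HPBCD; AUC, oral Cmax, Tmax, half-life, Vd(ss) and clearance derived from plasma concentrations.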

[15] = AUC (0 to 24 hrs) in cynomolgus monkey at 1 mg/kg, po and 1 mg/kg, iv; type: ADME, organism-based, Macaca fascicularis; conditions: plasma; procedure, shortened: as §2
[16] = Cmax in cynomolgus monkey at 1 mg/kg, po; type: ADME, organism-based, Macaca fascicularis; parameters: dose 1 mg/kg, route oral; conditions: in vivo; procedure, shortened: as §2
[17] = Tmax in cynomolgus monkey at 1 mg/kg, po and 1 mg/kg, iv; type: ADME, organism-based, Macaca fascicularis; conditions: in vivo; procedure, shortened: as §2
[18] = Volume of distribution at steady state in cynomolgus monkey at 1 mg/kg, po and 1 mg/kg, iv; type: ADME, organism-based, Macaca fascicularis; conditions: in vivo, read-out: Vdss; procedure, shortened: as §2
[19] = Clearance in cynomolgus monkey at 1 mg/kg, po and 1 mg/kg, iv; type: ADME, organism-based, Macaca fascicularis; conditions: in vivo; procedure, shortened: as §2
[20] = Half life in cynomolgus monkey at 1 mg/kg, po and 1 mg/kg, iv; type: ADME, organism-based, Macaca fascicularis; conditions: in vivo; procedure, shortened: as §2

AUC(0-t) at 24 h [2]: 2770 ng·h/mL
SMILES: CC[C@H]1[C@H](/C=C/c2ccc(-c3cccc(C)c3)cn2)[C@@H]2[C@@H](C)OC(=O)[C@]2(O)C[C@@H]1C.Cl
inhibition in vivo at 3 mg/kg (Cynomolgus monkey [1]): 100%

IC50 ([3]; read-out: IC50): 45 nM
SMILES: CC[C@H]1[C@H](/C=C/c2ccc(-c3cccc(C)c3)cn2)[C@@H]2[C@@H](C)OC(=O)[C@@H]2C[C@@H]1C

IC50 ([3]; read-out: IC50): 20 nM
SMILES: CC[C@H]1[C@H](/C=C/c2ccc(-c3ccccc3C)cn2)[C@@H]2[C@@H](C)OC(=O)[C@@H]2C[C@@H]1C

IC50 ([3]; read-out: IC50): 20 nM
AUC(0-t) at 6 h [4]: 1080 ng·h/mL
SMILES: CC[C@H]1[C@H](/C=C/c2ccc(-c3cccc(C#N)c3)cn2)[C@@H]2[C@@H](C)OC(=O)[C@]2(O)C[C@@H]1C

AUC(0-t) at 24 h [13]: 1210 ng·h/mL
SMILES: CC[C@H]1[C@H](/C=C/c2ccc(-c3cccc(OC)c3)cn2)[C@@H]2[C@@H](C)OC(=O)[C@]2(O)C[C@@H]1C.Cl

IC50 ([3]; read-out: IC50): 8.6 nM
AUC(0-t) at 6 h [4]: 148 ng·h/mL
SMILES: CC[C@H]1[C@H](/C=C/c2ccc(-c3ccoc3)cn2)[C@@H]2[C@@H](C)OC(=O)[C@]2(O)C[C@@H]1C

IC50 ([3]; read-out: IC50): 28 nM
SMILES: CC[C@H]1[C@H](/C=C/c2ccc(-c3cccc(Cl)c3)cn2)[C@@H]2[C@@H](C)OC(=O)[C@@H]2C[C@@H]1C

Further lines, the compound ahead of its results:

SMILES: CC[C@H]1[C@H](/C=C/c2ccc(-c3ccccc3F)cn2)[C@@H]2[C@@H](C)OC(=O)[C@@H]2C[C@@H]1C
IC50 ([3]; read-out: IC50): 22 nM
AUC(0-t) at 6 h [4]: 852 ng·h/mL
inhibition in vivo at 3 mg/kg (Cynomolgus monkey [5]): 45%

SMILES: CC[C@H]1[C@H](/C=C/c2ccc(-c3cc(Cl)ccc3Cl)cn2)[C@@H]2[C@@H](C)OC(=O)[C@@H]2C[C@@H]1C
IC50 ([3]; read-out: IC50): 513 nM

SMILES: CC[C@H]1[C@H](/C=C/c2ccc(-c3cccc(F)c3)cn2)[C@@H]2[C@@H](C)OC(=O)[C@]2(O)C[C@@H]1C
IC50 ([3]; read-out: IC50): 27 nM
AUC(0-t) at 6 h [4]: 1140 ng·h/mL
inhibition in vivo at 3 mg/kg (Cynomolgus monkey [5]): 100%
inhibition (Cynomolgus monkey [6]): Active
AUC(0-t) at 24 h [7]: 4280 ng·h/mL

SMILES: CC[C@H]1[C@H](/C=C/c2ccc(-c3cccc(F)c3)cn2)[C@@H]2[C@@H](C)OC(=O)[C@@H]2C[C@@H]1C
IC50 ([3]; read-out: IC50): 15 nM
AUC(0-t) at 6 h [4]: 230 ng·h/mL
inhibition in vivo at 3 mg/kg (Cynomolgus monkey [5]): 100%
inhibition in vivo at 1 mg/kg (Cynomolgus monkey [8]): 69%
AUC(0-t) at 24 h [2]: 451 ng·h/mL
Cmax [9]: 62 ng/mL
AUC (Cynomolgus monkey [10]): 1400 ng·h/mL
Cmax (Cynomolgus monkey [11]): 98 ng/mL
Drug metabolism (Liver microsomes): Active

SMILES: CC[C@H]1[C@H](/C=C/c2ccc(-c3cccnc3)cn2)[C@@H]2[C@@H](C)OC(=O)[C@]2(O)C[C@@H]1C [listing 1 of 2 here]
IC50 ([3]; read-out: IC50): 49 nM
AUC(0-t) at 6 h [4]: 1900 ng·h/mL

SMILES: CC[C@H]1[C@H](/C=C/c2ccc(-c3ccc(OC)cc3)cn2)[C@@H]2[C@@H](C)OC(=O)[C@]2(O)C[C@@H]1C
IC50 ([3]; read-out: IC50): 451 nM

SMILES: CC[C@H]1[C@H](/C=C/c2ccc(-c3cccc(OC)c3)cn2)[C@@H]2[C@@H](C)OC(=O)[C@]2(O)C[C@@H]1C
inhibition (Cynomolgus monkey [12]): inactive

SMILES: CC[C@H]1[C@H](/C=C/c2ccc(-c3cccnc3)cn2)[C@@H]2[C@@H](C)OC(=O)[C@]2(O)C[C@@H]1C [listing 2 of 2 here]
inhibition in vivo at 3 mg/kg (Cynomolgus monkey [5]): 45%

SMILES: CC[C@H]1[C@H](/C=C/c2ccc(-c3ccccc3)cn2)[C@@H]2[C@@H](C)OC(=O)[C@@H]2C[C@@H]1C
IC50 ([3]; read-out: IC50): 8.8 nM
AUC(0-t) at 6 h [4]: 672 ng·h/mL

SMILES: CC[C@H]1[C@H](/C=C/c2ccc(-c3ccc(C#N)cc3)cn2)[C@@H]2[C@@H](C)OC(=O)[C@]2(O)C[C@@H]1C
IC50 [3]: Not Active

SMILES: CC[C@H]1[C@H](/C=C/c2ccc(-c3ccccc3)cn2)[C@@H]2[C@@H](C)OC(=O)[C@]2(O)C[C@@H]1C.Cl
inhibition in vivo at 1 mg/kg (Cynomolgus monkey [8]): 65%
AUC(0-t) at 24 h [13]: 3820 ng·h/mL
bioavailability [14]: 78%
AUC(0-t) [15]: 3980 ng·h/mL
Cmax [16]: 397 ng/mL
Tmax [17]: 1 h
Vd [18]: 1.5 L/kg
clearance [19]: 3.3 mL/min/kg
half-life [20]: 10.7 h
